# Experimental data from the array DNA melting data of Ke et al. (doi:10.1101/2024.01.08.574731).
# Legend:
# [1] = folding enthalpy; higher = less favourable; fluorescence melt of hairpins on a sequencing array, two-state fit; conditions: sodium 0.088 M
# Method in brief: (§1)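 Library hairpins on a sequenced MiSeq flow cell carried annealed Cy3 and quencher oligos, and their Cy3 fluorescence was imaged in 50 mM Na-HEPES pH 8.0 with 25 mM NaCl, in 2.5 °C steps up to 60 °C. Signals were normalised to Cy3 before quenching and to control constructs. Melting temperature and folding enthalpy were obtained from bootstrapped two-state fits, combined by inverse-variance weighting across four replicates, and the fitted temperatures were then raised by 9.35 °C to match UV melts.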
# [2] = melting temperature; fluorescence melt of hairpins on a sequencing array, two-state fit, raised by 9.35 °C to match UV melts; conditions: sodium 0.088 M
# Method in brief: as §1
Sequence,folding enthalpy [1] [kcal/mol],Tm [2] [°C]
CGTCTGAAAAGACG (((((....))))),-29.4,55.2
GACTGGGGAAACCCAATC ((.((((....)))).)),-14.6,31.7
GGAGCGTCGAAAGACTCC (((..(((....)))))),-13.7,31.4
GTCTCCGGAAACGGAAAC ((.((((....)))).)),-16.2,36.3
GGTTATGGAAACACAACC ((((.((....)).)))),-24.6,33.8
GCGGAGTCCCGC ((((....)))),-21.1,55.7
GCCCCCGAAAGGGCGGGC ((((((....)))..))),-17.9,63.7
GATCGGTTACCGATC ((((((...)))))),-36.1,59.3
GGACCCGAAAGGGGTTCC ((((((....)))..))),-15,48.3
GCGATCGGAAACGATTGC ((.((((....)))).)),-43.5,56.3
GGTATACGAAAGTACACC (((.(((....))).))),-28.7,40
GATCTCAGTGGAGATC ((((((....)))))),-40.9,52.6
GACATCCCGAAAGGGGTC (((..(((....)))))),-11.1,34.4
GCCCAAACGAAAGTTGGC (((..(((....)))))),-19.2,45
GCATCAGGAAACTGATAC (.(((((....))))).),-18.7,34.2
GATCGGCCCGCCGATC ((((((....)))))),-43.9,68.3
GGCATCGAAAGATTTGCC ((((((....)))..))),-29.2,40.7
GCTCACGAAAGTGTTAGC ((((((....)))..))),-21.6,40.8
GCTGCCGAAAGGCATAGC ((((((....)))..))),-15,51.6
GTTCGACCGAAAGGTAAC (((..(((....)))))),-10.9,27.3
GCGTGAGGAAACTCATGC ((.((((....)))).)),-35.8,53.4
GCTTGGCGAAAGCGAAGC ((((.((....)).)))),-18.6,60.4
GCTATCCGAAAGGAGAGC (((.(((....))).))),-38.9,58.6

Sequence,folding enthalpy [1] [kcal/mol],Tm [2] [°C]
GGGTTAGGAAACTAGCCC (((.(((....))).))),-24.3,49
GATCAATCTTTGATC ((((((...)))))),-28.2,44.6
CAGTAGAAATACTG (((((....))))),-15.3,38.6
GTAACTCGAAAGAGGTAC (((.(((....))).))),-28.7,51.6
GTCGTCCGAAAGGAGAC (((.(((....)))))),-20.6,49.3
GATCTCTAGGAGATC ((((((...)))))),-39.1,52.9
GTGTGCCGAAAGGCCAC (((.(((....)))))),-20.6,63.8
GTCTGGGGAAACCCAAAC ((.((((....)))).)),-14.3,31.8
GGGGGCGAAAGCCCACCC ((((((....)))..))),-10.1,57.3
GATTTGCCGAAAGGCATC (((..(((....)))))),-5.81,21.9
GCTTATGCGAAAGCAAGC (((..(((....)))))),-16.6,42.4
GGTCCCCGAAAGGGAACC (((.(((....))).))),-37,53
GAGTGCGAAAGCATCTC ((((((....))).))),-21,52.1
GTCAACCGAAAGGTCGAC (((.(((....))).))),-35.1,50.9
GTTTGTGGAAACGCAAAC (((((.(....).))))),-36.2,48.4
GAACAAGGAAACTTGTCC (.(((((....))))).),-15.4,31.3
GATCCTGGCGAGGATC ((((((....)))))),-48.3,54.6
GTCAACGAAAGTTATGAC ((((((....)))..))),-20.5,33.1
GTCTTGGGAAACCAGGAC (((.(((....))).))),-30.3,47.2
GGACATGGAAACGTGTCC (((((.(....).))))),-45.1,52.6
GGGAGGGGAAACCCCCCC (((.(((....))).))),-38.7,53.3
GGGTTAGGAAACCAACCC (((((.(....).))))),-33.9,45.6
GGCCCGCGAAAGCGTGCC (((.(((....))).))),-26.5,67.3
